The source made the active and inactive calls. The calls are words filed in the database; no cut-off is given here.

A short description of assay [1]: Cytotoxicity against human NCI60 cells assessed as concentration required for total growth inhibition. Format: functional. The procedure, abridged: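 NCI 60 human tumor cell line screen. TGI is the concentration causing total growth inhibition, given as the mean across the 60-cell-line panel.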
Assay [2] is described as follows: Cytotoxicity against human NCI60 cells. Format: functional. To be noted: for CC50: read-out: LC50 (the source's name). In a few lines:
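Screened in the NCI 60 human tumour cell-line panel. Values are GI50 (50% growth inhibition), TGI (total growth inhibition) and LC50 (50% lethality) concentrations, each reported as the mean across the 60-cell-line panel.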

Assay [3] relates to DNA. Put plainly: Binding affinity to calf thymus DNA at 5 uM after 4 hrs by UV-visible spectrophotometric analysis. Format: nucleic-acid assay. To be noted: Bos taurus. In a few lines:
(§1)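 Calf thymus DNA at 50 μM bp with ligand fixed at 5 μM. Buffer was 10 mM sodium phosphate, 1 mM EDTA, pH 7.00, with ≤0.3% DMSO. Incubated at 37 °C, then melted at 1 °C/min from 50–99 °C while monitoring absorbance at 260 nm. Buffer baseline subtracted and DMSO-corrected. ΔTm = Tm(DNA+ligand) − Tm(DNA), run in triplicate.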

Assay [4] deals with DNA. In words: Binding affinity to calf thymus DNA at 5 uM after 18 hrs by UV-visible spectrophotometric analysis. The format is nucleic-acid assay. Particulars: Bos taurus. The procedure, abridged:
as §1

For assay [5], the species on record is Homo sapiens. In words: Binding affinity to 170 bp human DNA topoisomerase 2-alpha promoter ICB2 site at 1 uM after 17 hrs by DNase 1 footprinting assay. The procedure, abridged:
(§2)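 170 bp Topo IIα promoter fragment (ICB1 and ICB2) PCR-amplified from human genomic DNA, IR700 end-labeled, used at 4 nM final. Incubated in the dark for 17 h at room temperature. DNase I digestion for 8 min, stopped with EDTA. Denaturing sequencing gel with IR dye detection and G+A markers.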

Assay [6] is filed under the species Homo sapiens. In words: Binding affinity to 170 bp human DNA topoisomerase 2-alpha promoter ICB1 site at 1 uM after 17 hrs by DNase 1 footprinting assay. The procedure, abridged:
as §2

A further assay relates to NIH3T3. In words: Binding affinity to topo 2-alpha ICB2 (5'-CTACGATTGGTTCTT-3') in mouse NIH/3T3 cells nuclear extract assessed as inhibition of NF-Y transcription factor binding at 5 uM preincubated for 1.5 hrs by electrophoretic mobility shift assay. Format: cell-free. In a few lines:
(§3)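 Nuclear extract from NIH3T3 cells grown in DMEM with 10% newborn calf serum. 5 μg extract held at 4 °C for 30 min in K-Hepes pH 7.9 buffer with poly(dI-dC). About 0.1 ng of 32P end-labeled double-stranded ICB1 or ICB2 oligonucleotide then added for 2 h at room temperature. Run on 4% native polyacrylamide gel at 4 °C with autoradiography. Cold and mutated oligonucleotides served as controls.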
(In general: In EMSA bound probe runs differently from free probe, usually more slowly.)

Assay [7] deals with NIH/3T3. In words: Binding affinity to topo 2-alpha ICB1 (5'-CAGGGATTGGCTGGT-3') in mouse NIH/3T3 cells nuclear extract assessed as inhibition of NF-Y transcription factor binding at 5 uM preincubated for 1.5 hrs and by electrophoretic mobility shift assay. Format: cell-free. In a few lines:
as §3

The test system of assay [8] is NIH/3T3. Put plainly: Binding affinity to Topo 2-alpha ICB1 (5'-CAGGGATTGGCTGGT-3') in mouse NIH/3T3 cells nuclear extract assessed as inhibition of NF-Y transcription factor binding at 50 uM preincubated for 1.5 hrs by electrophoretic mobility shift assay. The format is cell-free. The procedure, abridged: as §3
For assay [9], the species on record is Homo sapiens. In words: Binding affinity to 170 bp human DNA topoisomerase 2-alpha promoter ICB1 site at 5 uM after 17 hrs by DNase 1 footprinting assay. The procedure, abridged:
as §2

Usually TGI stands for the concentration at which net growth stops. By GI50 is commonly meant the concentration at which growth is held to half of that of the control. The low end stands for greater sensitivity of the cells, the high end for lower sensitivity of the cells. In general, ΔTm refers to the change in melting temperature against a reference sample. Consider `CCOC(=O)c1nc(NC(=O)c2cc(NC(=O)c3nc(NC(=O)CCCOc4cc5c(cc4OC)C(=O)N4CCC[C@H]4C=N5)cn3C)cn2C)cn1C`, for which, in assay [1], the TGI was determined as 0.141 µM. Also, in assay [2], the GI50 came out at 0.0042 µM and the CC50 turned out to be 12.3 µM. For the same compound, the ΔTm with DNA [3] was 15.7 °C. Further, the ΔTm in the assay with DNA [4] was 16.2 °C.

With `CCOC(=O)c1nc(NC(=O)c2nc(NC(=O)c3nc(NC(=O)CCCOc4cc5c(cc4OC)C(=O)N4CCC[C@H]4C=N5)cn3C)cn2C)cn1C`, in [1], the TGI turned out to be 1.29 µM. Moreover, in [2], it took 0.0871 µM to inhibit growth by half (GI50) and the CC50 turned out to be 15.4 µM. Also, the ΔTm with DNA [3] worked out at 11.7 °C. Besides, the ΔTm in the assay with DNA [4] amounted to 12 °C.

As for `COC(=O)c1cc(NC(=O)c2nc(NC(=O)c3nc(NC(=O)CCCOc4cc5c(cc4OC)C(=O)N4CCC[C@H]4C=N5)cn3C)cn2C)cn1C`, in assay [1], the TGI is 0.037 µM. In addition, in assay [2], growth was halved (GI50) at 0.0038 µM and the CC50 turned out to be 6.8 µM. Also, the ΔTm with DNA [3] was found to be 15 °C. In addition, the ΔTm in the assay on DNA [4] turned out to be 15.4 °C.

On to `COC(=O)c1cc(NC(=O)c2cc(NC(=O)c3csc(NC(=O)CCCOc4cc5c(cc4OC)C(=O)N4CCC[C@H]4C=N5)n3)cn2C)cn1C`, for which the TGI in assay [1] was 0.03 µM. Moreover, in assay [2], the GI50 worked out at 0.0014 µM. Further, the CC50 in [2] is 4.4 µM. In addition, the ΔTm in the assay with DNA [3] turned out to be 17.4 °C; in the assay with DNA [4], 18.2 °C.

Take `CCOC(=O)c1nc(NC(=O)c2nc(NC(=O)c3cc(NC(=O)CCCOc4cc5c(cc4OC)C(=O)N4CCC[C@H]4C=N5)cn3C)cn2C)cn1C`: the TGI in [1] is 0.027 µM. In assay [2], the GI50 turned out to be 0.0135 µM and the CC50 stood at 9.5 µM. Moreover, the ΔTm in the assay on DNA [3] came to 14.8 °C. Further, the ΔTm in the assay on DNA [4] was 15.2 °C.

Turning to `CCOC(=O)c1csc(NC(=O)c2csc(NC(=O)c3cc(NC(=O)CCCOc4cc5c(cc4OC)C(=O)N4CCC[C@H]4C=N5)cn3C)n2)n1`, the ΔTm amounted to 8.1 °C with DNA [3] and 8.4 °C in the assay on DNA [4].

For `COC(=O)c1cc(NC(=O)c2nc(NC(=O)c3cc(NC(=O)CCCOc4cc5c(cc4OC)C(=O)N4CCC[C@H]4C=N5)cn3C)cn2C)cn1C`, the TGI in assay [1] was 0.02 µM. This compound showed a GI50 in assay [2] of 0.003 µM. Moreover, the CC50 in assay [2] was determined as 6.6 µM. Further, the ΔTm with DNA [3] is 16 °C; with DNA [4], 16.9 °C.

On to `COC(=O)c1cc(NC(=O)c2csc(NC(=O)c3cc(NC(=O)CCCOc4cc5c(cc4OC)C(=O)N4CCC[C@H]4C=N5)cn3C)n2)cn1C`, for which the TGI in assay [1] came out at 0.05 µM. Further, in assay [2], halving of growth (GI50) required 0.0028 µM and the CC50 is 9.1 µM. In the assay with DNA [3], the ΔTm came to 19.9 °C. In the assay on DNA [4], the ΔTm came out at 20.7 °C.

Take `CCOC(=O)c1nc(NC(=O)c2cc(NC(=O)c3cc(NC(=O)CCCOc4cc5c(cc4OC)C(=O)N4CCC[C@H]4C=N5)cn3C)cn2C)cn1C`: the TGI in assay [1] is 0.037 µM. Also, in assay [2], the GI50 stood at 0.0038 µM and the CC50 stood at 6.8 µM. For the same compound, in the assay with DNA [3], the ΔTm came to 17.6 °C. Also, the ΔTm in the assay on DNA [4] turned out to be 18.7 °C.

In the case of `COC(=O)c1cc(NC(=O)c2cc(NC(=O)CCCOc3cc4c(cc3OC)C(=O)N3CCC[C@H]3C=N4)cn2C)cn1C`, the outcome in the assay filed under Homo sapiens [5] and in the assay listed under Homo sapiens [6] was Active. Further, the inhibition entry with NIH3T3 and with NIH/3T3 [7] was “Active” throughout.

On to `COC(=O)c1cc(NC(=O)c2cc(NC(=O)c3cc(NC(=O)CCCOc4cc5c(cc4OC)C(=O)N4CCC[C@H]4C=N5)cn3C)cn2C)cn1C`, for which the TGI in assay [1] came out at 0.032 µM. In [2], growth was halved (GI50) at 0.015 µM and the CC50 worked out at 1.1 µM. Further, in the assay with DNA [3], the ΔTm worked out at 18.7 °C. Besides, the ΔTm with DNA [4] amounted to 20.2 °C.

Regarding `CCOC(=O)c1csc(NC(=O)c2cc(NC(=O)c3csc(NC(=O)CCCOc4cc5c(cc4OC)C(=O)N4CCC[C@H]4C=N5)n3)cn2C)n1`, the results for the ΔTm in the assay on DNA [3] and with DNA [4] were 7.1 °C and 7.8 °C, respectively.

Turning to `COC(=O)c1cc(NC(=O)c2cc(NC(=O)c3nc(NC(=O)CCCOc4cc5c(cc4OC)C(=O)N4CCC[C@H]4C=N5)cn3C)cn2C)cn1C`, the TGI in assay [1] worked out at 0.024 µM. In addition, the result in the assay filed under Homo sapiens [5] and in the assay listed under Homo sapiens [9] was Active. The compound further came in with a GI50 in assay [2] of 0.0013 µM. The CC50 in [2] was 2.3 µM. The inhibition entry with NIH/3T3 [8] and in the assay with NIH3T3 was “Active” throughout. The values for the ΔTm in the assay on DNA [3] and in the assay with DNA [4] were 19.8 °C and 21.1 °C, respectively.

Consider `CCOC(=O)c1csc(NC(=O)c2csc(NC(=O)c3csc(NC(=O)CCCOc4cc5c(cc4OC)C(=O)N4CCC[C@H]4C=N5)n3)n2)n1`, for which, in assay [1], the TGI turned out to be 2.04 µM. In assay [2], the GI50 was determined as 0.282 µM and the CC50 is 15.8 µM. Besides, the ΔTm in the assay with DNA [3] turned out to be 10.7 °C. The ΔTm in the assay on DNA [4] was 10.9 °C.

Take `CCOC(=O)c1csc(NC(=O)c2cc(NC(=O)c3cc(NC(=O)CCCOc4cc5c(cc4OC)C(=O)N4CCC[C@H]4C=N5)cn3C)cn2C)n1`: in [1], the TGI is 0.028 µM. Also, in assay [2], the GI50 was determined as 0.0029 µM and the CC50 turned out to be 8.9 µM. Further, in the assay with DNA [3], the ΔTm is 17.7 °C. Also, the ΔTm with DNA [4] was 18.6 °C.

Values taken from ChEMBL document CHEMBL2417466, “An extended pyrrolobenzodiazepine-polyamide conjugate with selectivity for a DNA sequence containing the ICB2 transcription factor binding site” (2013).
